Bioassay records as filed in PubChem.
HKDC1 inhibitor: HKDC1 hexokinase inhibitors, primary screen, biochemical, fluorescence, uHTS | Q2TB90 | recombinant HKDC1, G6PDH/diaphorase resazurin coupled fluorescence | inhibition, % at 20 µM | 340,000 compounds, 0.16% hits;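 active = inhibition above about 35% when tested at 20 µM, limit read from the data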;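 note: plate controls were DMSO wells with enzyme for no effect and DMSO wells lacking enzyme for full effect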
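Incubation: 90 min at room temperature in dark / Material: recombinant HKDC1 (HK5) hexokinase enzyme, produced in-house / Quantity: enzyme 5 µg/mL final / Compound: one dose of 20 µM, 1% DMSO / Reagent: glucose and ATP substrates / Buffer or medium: Tris pH 8.0 buffer with MgCl2, Tween-20, BSA, BME / Technique: resorufin fluorescence at 613 nm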
HDAC3 inh: HDAC3 deacetylase inhibitors, primary screen, biochemical, fluorescence, cell-free homogeneous; Histone deacetylase 3 (Homo sapiens), O15379; recombinant HDAC3, fluorogenic peptide/trypsin coupled; inhibition, % at 8.3 µM; 320,000 compounds, 0.15% hits; in the data active = inhibition above about 26%, passing the limit was not always enough
AI-2 QS modul: Vibrio harveyi AI-2 quorum sensing modulators, primary screen, JMH597 strain, luminescence/OD600 ratio | Vibrio harveyi JMH597 AI-2 luminescence/OD600 ratio, 9 h; active compounds read low; strain lacks LuxN and CqsS sensors; 0 = neutral-control median | activity change, % at 7.5 µM | 300,000 compounds, 0.4% hits | AID 2094, 2009; in the data active = activity change below about -75%, passing the limit was not always enough;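 note: luminescence divided by OD600 gain over 9 h not by final OD600 alone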
A1 inh: caspase 3/7 activation in MEF A1-2A-BIM cells, primary screen, A1 inhibitor project, cell-based, luminescence, HTS; 330,000 compounds, 0.066% hits; Caspase-Glo 3/7 luminescence, 3 h; percent of clofoctol response, vehicle zero; AID 2462, 2010; caspase activation, % (no concentration beside the values);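 active = over half of replicate activation scores above 10%, or exactly half above 10 with the replicate mean above 10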
LANA-H2A inh: blockers of LANA interaction with H2A/H2B – biochemical, FP readout, HTS, primary screen; inhibition, % (concentration not given with the values); Protein LANA1 (Human herpesvirus 8 type P (isolate GK18)), Q9QR71; cell-free LANA-H2A/H2B peptide, fluorescence polarization; 320,000 compounds, 0.6% hits; in the data active = inhibition mostly above about 10%, no sharp cut-off; inactive = mostly below about 6.7%
ATG4B inh: ATG4B protease inhibitors, primary screen, biochemical, fluorescence, uHTS; Cysteine protease ATG4B (Homo sapiens), Q9Y4P1; ATG4B cleavage of LC3-PLA2, NBD-HPC fluorescence, 1 h; inhibition, % at 8.33 µM; 340,000 compounds, 0.51% hits; AID 504462, 2011; in the data active = inhibition above about 40%
ATG4B confirm: ATG4B protease inhibitors, retest, confirmation, biochemical, fluorescence, single concentration; shares compounds with ATG4B inh; ATG4B protease fluorescent substrate cleavage assay; inhibition, % at 8.33 µM; 320 compounds, 92% hits; AID 504757, 2011; in the data active = inhibition above about 39%
PLA2 ctr: PLA2 enzyme inhibition, counter-screen for ATG4B inhibitor project, biochemical, single concentration, uHTS hits | inhibition, % at 8.33 µM | purified PLA2, NBD-C6-HPC fluorescence, 45 min | shares compounds with ATG4B inh | 1,600 compounds, 66% hits; in the data active = inhibition above about 50%
* hit, by the source's call; · = no result given. Shown are actives, neighbours in structure and some others; about 1.8% of the full set was active somewhere.

SMILES | HKDC1 inhibitor | HDAC3 inh | AI-2 QS modul | A1 inh | LANA-H2A inh | ATG4B inh | PLA2 ctr | others
O=C(CCc1ccccc1)Nc1ccc(S(=O)(=O)N2CCOCC2)cc1 | 1 | -2 | 23 | 0 | 0 | -6 | ·
COc1cc(NS(=O)(=O)c2ccc(Nc3nc(-c4cccc([N+](=O)[O-])c4)cs3)cc2)nc(OC)n1 | -6 | 7 | 5 | 0 | -3 | 45* | 43 | ATG4B confirm=78*
Cc1onc(-c2c(F)cccc2Cl)c1C(=O)N=C(N)N1CC(C)OC(C)C1 (stereo not given) | -6 | 5 | 13 | 2 | 0 | -11 | ·
CC(C)Oc1ccc(C(CC(=O)NCc2ccco2)c2ccccc2)cc1 (stereo not given) | -2 | -5 | 12 | 1 | 1 | 44* | 46 | ATG4B confirm=65*
Cn1ccnc1C(=O)Cc1ccc([N+](=O)[O-])cc1 | -3 | 1 | 9 | 1 | 0 | -4 | ·
COc1cccc(NC(=O)CN2C(=O)NC3(CCCC3)C2=O)c1 | 5 | 0 | 17 | 0 | 5 | -5 | ·
Cc1ccc(CNc2nc(C)nc3sc4c(c23)CCC4)cc1 | -3 | -11 | 3 | 0 | 7 | 36 | ·
COc1cc(CCc2ccccc2)c(C(=O)O)c(O)c1C/C=C(/C)CCC=C(C)C | 7 | · | · | · | · | 85* | 90*
COc1ccc(C(=O)/C=C/c2cccc(OCc3ccccc3)c2)cc1CSCC(=O)O | 29 | 10 | 8 | 0 | -3 | 49* | 61*
Cc1ccc(C)c(S(=O)(=O)NC2CCSC2=O)c1 (stereo not given) | -1 | · | · | · | · | -6 | ·
Cc1ccccc1NC(=S)NCCSc1ccc(Cl)cc1 | 1 | 0 | 9 | -1 | 6 | 45* | 51*
CCOc1ccccc1NC(=O)COC(=O)c1nc2nccc(C)n2n1 | -5 | -5 | · | 0 | 4 | -7 | ·
O=C(C(=O)c1cc(Br)ccc1O)c1cc(Br)ccc1O | -2 | · | · | · | · | 12 | ·
CC(=O)Nc1ccc(S(=O)(=O)Nc2ccc(S(=O)(=O)Nc3nccs3)cc2)cc1 | 1 | -9 | 23 | 0 | 3 | -8 | ·
Cc1nn(C2CCS(=O)(=O)C2)c2nc(C3CC3)cc(C(=O)Nc3cccc(C#N)c3)c12 (stereo not given) | 10 | · | · | · | · | -7 | ·
CN(C/C=C/c1ccccc1[N+](=O)[O-])Cc1ccccc1 | 3 | 0 | 34 | 1 | -1 | 10 | ·
CC1CCCN(C(=O)Cc2cn(Cc3cccc(Cl)c3)c3ccccc23)C1 (stereo not given) | 0 | 1 | 3 | 0 | 11 | 48* | 56*
CCN(CC(=O)Nc1ccc2c(c1)OCCO2)C(=O)c1ccc([N+](=O)[O-])s1 | -3 | 2 | · | 0 | 3 | -5 | ·
O=C(NC1CCCCC1)C(c1c(F)cccc1Cl)N(C(=O)c1csnn1)C1CC1 (stereo not given) | -5 | 7 | · | 1 | -1 | -4 | ·
C#CCOCCOCCOCCNc1nc(N2CCN(C(=O)CCCCCCCCCCNC(=O)[C@H]([C@@H](C)CC)n3cc(CCCCN=C(N)N)nn3)CC2)nc(N2CCN(C(=O)CCCCCCCCCCNC(=O)[C@H](CCCCN)n3cc(C)nn3)CC2)n1 | 10 | 24 | · | -1 | -85 | 57* | 28 | ATG4B confirm=28
Cc1sc2nc(C(C)C)nc(SCC(=O)N3CCN(C(=O)c4ccco4)CC3)c2c1C | 14 | 2 | 11 | -1 | -5 | 47* | 57*
COC(=O)c1ccc(NS(=O)(=O)c2ccc(S(=O)(=O)N3CCOCC3)cc2)cc1 | 1 | 0 | · | 1 | -9 | -10 | ·
Cc1cc(/C=N/n2c(COc3ccccc3)nc3ccccc3c2=O)c(O)c([N+](=O)[O-])c1 | -23 | 3 | -12 | 0 | -2 | 60* | 35 | ATG4B confirm=53*
Cc1ccc(/C=c2\sc3nc(-c4ccco4)nn3c2=O)o1 | 20 | -2 | 32 | 1 | 0 | 9 | ·
C[C@@H]1CN([C@H](C)CO)C(=O)c2cc(NC(=O)Cc3ccccc3)ccc2O[C@H]1CN(C)Cc1ccc(Oc2ccccc2)cc1 | 3 | 14 | · | 0 | 5 | 56* | 68*
SMILES | HKDC1 inhibitor | HDAC3 inh | AI-2 QS modul | A1 inh | LANA-H2A inh | ATG4B inh | PLA2 ctr | others
Cc1nc(N2CCN(C(=O)c3ccco3)CC2)c2c3c(sc2n1)CCC3 | 1 | -1 | 20 | 1 | 4 | 67* | 71*
COC(=O)Cn1c(=O)c2c(n(Cc3ccccc3)c1=O)N/C(=C/c1ccc(Br)cc1)C2=O | 8 | 3 | -4 | 0 | 4 | 54* | 61*
O=C(NCCc1ccccc1)c1ccc(NC(=O)C2CCC2)cc1 | -5 | · | · | · | · | 3 | ·
CC(/C=C1\SC(=S)N(CCCC(=O)Nc2ccc(C(=O)O)cc2)C1=O)=C\c1ccccc1 | -5 | 4 | 22 | 1 | 3 | 65* | 28 | ATG4B confirm=41*
CC[C@]12c3[nH]c4cc(CCC(=O)N(C)C)ccc4c3CCN1C(=O)[C@@H](CC(=O)NC(C)(C)C)C[C@@H]2C(=O)N1CCN(C(=O)c2ccco2)CC1 | -4 | · | · | · | · | -1 | ·
CCc1c(C)sc2nc(C(C)C)nc(SCC(=O)N3CCc4ccccc4C3)c12 | 16 | 6 | 4 | 0 | 4 | 46* | 50*
CC(C)(C)S(=O)N1Cc2cc(=O)n(Cc3ccccc3)cc2[C@H]1CCO (stereo not given in full) | 2 | · | · | · | · | 8 | ·
O=C(Nc1ccncc1)Nc1cccc(Cl)c1 | -4 | 0 | 10 | 1 | 0 | -1 | ·
O=c1cc(-c2ccccc2Cl)oc2c(NS(=O)(=O)c3ccccc3OC(F)(F)F)ccc(O)c12 | 10 | 12 | 23 | 0 | 3 | 43* | 78*
COc1cc(C(=O)Nc2nnc(Cc3ccccc3)s2)cc(OC)c1OC | -1 | 8 | 33 | 0 | -2 | -11 | ·
NC(=O)C1=C(c2ccccc2)c2ccccc2C1=O | 4 | · | · | · | · | -4 | ·
Cc1ccc(-n2nnnc2SCC(=O)Nc2ccccc2-c2ccccc2)cc1C | -4 | 5 | 8 | 0 | -7 | 52* | 48
NC(=O)c1ccc(Oc2ccc(Cl)c3ccccc23)c([N+](=O)[O-])c1 | 7 | 5 | 9 | 0 | 0 | 62* | 54*
CC(C)(C)c1[nH]nc2c1C(c1ccc(OC(=O)c3ccco3)cc1)C(C#N)=C(N)O2 (stereo not given) | 5 | 54* | 4 | 0 | 6 | 83* | 86*
